This note sets out measurements from ChEMBL document CHEMBL4396895, “Identification and Optimization of Novel Cathepsin C Inhibitors Derived from EGFR Inhibitors” (J Med Chem, 2019).

For orientation: IC50 means the midpoint of a concentration-inhibition curve.

The nature of data set [1]: Intrinsic clearance in human liver microsomes assessed per mg protein measured after 60 mins in presence of NADPH by LC-MS/MS analysis. Format: ADME, Microsome. As to conditions: read-out: CLH. In general terms: Liver microsomes are vesicles of endoplasmic reticulum, rich in cytochrome P450 enzymes.
Data set [2] addresses T1, Dipeptidyl peptidase 1 (Homo sapiens, UniProt P53634). The data set is described as follows: Inhibition of cathepsin C in human U937 cells using H-Gly-Phe-AFC as substrate preincubated for 4 hrs followed by substrate addition and measured after 60 mins. Format: cell-based. The procedure, abridged: (§1)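 THP1 or U937 cells, grown in RPMI 1640 with 10% FBS, were seeded at 1.0 × 10^6/mL. They were preincubated with threefold serial dilutions of compound for 4 h at 37 °C. H-Gly-Phe-AFC was then added from a 100 μM solution and fluorescence was read after 60 min at 37 °C. Values are means of at least two experiments.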

The nature of data set [3]: Intrinsic clearance in mouse liver microsomes assessed per mg protein measured after 60 mins in presence of NADPH by LC-MS/MS analysis. As to conditions: read-out: CLH. It counts as ADME, Microsome.
The target of data set [4] is T1, Dipeptidyl peptidase 1. In words: Inhibition of CatL-activated recombinant human C-terminal His10-tagged cathepsin C (25 to 463 residues) expressed in mouse myeloma cells using Gly-Phe-AFC as substrate preincubated for 3 hrs followed by substrate addition and measured after 60 mins. It counts as cell-free. The essentials: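 Activated rhCatC was diluted to 4.4 nM in 25 mM MES, 50 mM NaCl, 5 mM DTT, 0.01% Triton X-100, pH 6.0. It was preincubated with compound (added in 10% DMSO) for 3 h at RT. Gly-Phe-AFC was then added to 100 μM final and read as fluorescence after 60 min. IC50 came from a sigmoidal nonlinear fit; values are means of at least two experiments.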

For data set [5], the target named is T2, Epidermal growth factor receptor (Homo sapiens, UniProt P00533). The data set is described as follows: Inhibition of EGFR (unknown origin) using biotin-labelled peptide as substrate preincubated for 2 hrs followed by substrate addition and measured after 30 mins by HTRF FRET assay. For orientation: Time-resolved FRET reads energy transfer from a long-lived donor to a nearby acceptor.

The nature of data set [6]: Intrinsic clearance in rat liver microsomes assessed per mg protein measured after 60 mins in presence of NADPH by LC-MS/MS analysis. Format: ADME, Microsome. As to conditions: read-out: CLH.
The target of data set [7] is T2, Epidermal growth factor receptor. The data set is described as follows: Inhibition of EGFR (unknown origin) up to 10 uM using biotin-labelled peptide as substrate preincubated for 2 hrs followed by substrate addition and measured after 30 mins by HTRF FRET assay. The essentials:
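EGFR WT was used at 0.1 nM final in 50 mM HEPES pH 7.0, 0.02% NaN3, 0.01% BSA, 0.1 mM orthovanadate, 10 mM MgCl2, 2.5 mM DTT, 6.25 nM SEB. It was preincubated with compound for 2 h. Biotin-peptide (1.4 μM) and ATP (20 μM) were then added for 30 min at RT. Read-out was HTRF/TR-FRET (Ex 320, Em 615/665 nm) with a sigmoidal curve fit.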

Data set [8] concerns the target Procathepsin L (Homo sapiens, UniProt P07711). The data set is described as follows: Inhibition of recombinant human C-terminal His6-tagged cathepsin L (Glu113 to Val333 and Ala114 to Val333 residues) expressed in mouse myeloma cells using Z-Leu-Arg-AMC as substrate preincubated for 30 mins followed by substrate addition and measured after 30 mins. The procedure, abridged: (§2)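 Recombinant human cathepsin was preincubated with compound for 30 min at RT, then reacted with substrate for 30 min. CatB and CatL were read with Z-Leu-Arg-AMC (Ex 380/Em 460 nm). CatS was read with MCA-Arg-Pro-Lys-Pro-Val-Glu-Nva-Trp-Arg-Lys(DNP)-NH2 (Ex 320/Em 405 nm). E-64 served as inhibitor control.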

Data set [9] deals with Cathepsin B (Homo sapiens, UniProt P07858). In words: Inhibition of recombinant human C-terminal polyhistidine-tagged cathepsin B (Arg18 to Ile339 residues) expressed in HEK293 cells using Z-Leu-Arg-AMC as substrate preincubated for 30 mins followed by substrate addition and measured after 30 mins. The procedure, abridged: as §2
Data set [10] addresses Cytochrome P450 2D6 (Homo sapiens, UniProt P10635). In words: Inhibition of CYP2D6 (unknown origin). It counts as ADME. The procedure, abridged:
(§3)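 Tested against recombinant human cytochrome P450 isoforms 1A2, 2D6, 3A4, 2C9 and 2C19.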

The target of data set [11] is Cathepsin S (Homo sapiens, UniProt P25774). The data set is described as follows: Inhibition of recombinant human C-terminal polyhistidine-tagged cathepsin S (Met1 to Ile331 residues) expressed in HEK293 cells using MCA-Arg-Pro-Lys-Pro-Val-Glu-NVAL-Trp-Arg-Lys(DNP)-NH2 as substrate preincubated for 30 mins followed by substrate addition and measured after 30 mins. The essentials: as §2

Data set [12] deals with T1, Dipeptidyl peptidase 1. The data set is described as follows: Inhibition of cathepsin C in human THP1 cells using H-Gly-Phe-AFC as substrate preincubated for 4 hrs followed by substrate addition and measured after 60 mins. Format: cell-based. The essentials: as §1
Data set [13] has as its target Cytochrome P450 2C9 (Homo sapiens, UniProt P11712). In words: Inhibition of CYP2C9 (unknown origin). Format: ADME. The essentials: as §3
In data set [14] the target is Cytochrome P450 3A4 (Homo sapiens, UniProt P08684). In words: Inhibition of CYP3A4 (unknown origin). Format: ADME. The essentials:
as §3

For data set [15], the target named is Cytochrome P450 2C19 (Homo sapiens, UniProt P33261). In words: Inhibition of CYP2C19 (unknown origin). Format: ADME. The essentials:
as §3

Data set [16] deals with T3, Cytochrome P450 1A2 (Homo sapiens, UniProt P05177).
T3 sequence (P05177 whole entry): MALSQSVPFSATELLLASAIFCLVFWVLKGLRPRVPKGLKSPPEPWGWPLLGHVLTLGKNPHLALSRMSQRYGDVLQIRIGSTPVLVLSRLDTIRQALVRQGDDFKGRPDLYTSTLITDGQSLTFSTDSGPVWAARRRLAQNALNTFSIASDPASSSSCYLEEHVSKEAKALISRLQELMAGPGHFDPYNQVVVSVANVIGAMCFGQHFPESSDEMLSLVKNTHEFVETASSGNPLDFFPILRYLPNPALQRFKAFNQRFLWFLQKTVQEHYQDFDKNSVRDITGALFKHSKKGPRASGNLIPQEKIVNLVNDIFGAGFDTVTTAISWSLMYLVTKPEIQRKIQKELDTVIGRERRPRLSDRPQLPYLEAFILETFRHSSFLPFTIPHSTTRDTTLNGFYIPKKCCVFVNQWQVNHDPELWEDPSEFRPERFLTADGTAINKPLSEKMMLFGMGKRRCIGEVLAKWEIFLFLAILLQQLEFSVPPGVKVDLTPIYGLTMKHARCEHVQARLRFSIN
The data set is described as follows: Inhibition of CYP1A2 (unknown origin). It counts as ADME. The procedure, abridged: as §3

Data set [17] relates to Mus musculus. In words: Protection against C57BL/6 mouse model of caerulein-induced acute pancreatitis at 20 mg/kg, po pretreated twice daily for 6 days followed by caerulein-challenge at 1 hr interval for 8 hrs and measured 1 hr post-last caerulein-challenge by H and E staining-based histological analysis.
For data set [18], the system named is Mus musculus. The data set is described as follows: Protection against C57BL/6 mouse model of caerulein-induced acute pancreatitis assessed as reduction in CatC activity at 20 mg/kg, po pretreated twice daily for 6 days followed by caerulein-challenge at 1 hr interval for 8 hrs and measured 1 hr post-last caerulein-challenge.

Activity calls are given as the source filed them. The rule behind the calls is not given here. Where only a bound is given, the exact number is not on record here.

With `C=CC(=O)Nc1cccc(Oc2nc(Nc3ccc(N4CCN(C)CC4)cc3OC)ccc2Cl)c1`, the microsomal CLint in data set [1] was 5.4 µL/min/mg; in data set [3], 26.3 µL/min/mg; in data set [6], 39.7 µL/min/mg. For the same compound, the IC50 is 0.537 to 0.538 µM in data set [2], 0.81 µM in data set [4] and more than 10 µM in [5]. The inhibition entry in data set [7] was “inactive”.

Consider `C=CC(=O)Nc1cc(Oc2nc(Nc3ccc(N4CCN(C)CC4)cc3OC)ccc2N2CCCC2)ccc1C`, for which the IC50 in data set [8] is 3 to 10 µM; in [9] it was 3 to 10 µM; in data set [10] it was more than 10 µM; in [11], more than 10 µM; in data set [12], 0.0123 µM; in [2], 0.0408 µM. Besides, the IC50 in [13] is more than 10 µM; in [14], more than 10 µM; in data set [15] it was 9.91 µM; in data set [4], 0.044 µM; in data set [16] it was 8.75 µM. The microsomal CLint in data set [1] turned out to be 4.3 µL/min/mg; in data set [3] it was 26.7 µL/min/mg; in data set [6] it was 23.1 µL/min/mg. The inhibition result in [7] is “inactive”.

On to `C=CC(=O)Nc1cc(Oc2nc(Nc3ccc(N4CCN(C)CC4)cc3OC)ccc2N2CCOCC2)ccc1C`, for which the 50% inhibitory concentration (IC50) in data set [8] was more than 10 µM; in data set [9], 3 to 10 µM; in [10], more than 10 µM; in data set [11], more than 10 µM; in [12], 0.0039 µM; in data set [2] it was 0.0059 µM. In addition, the half-maximal inhibitory concentration (IC50) in data set [13] is more than 10 µM; in data set [14], more than 10 µM; in data set [15], more than 10 µM; in data set [4], 0.059 to 0.0593 µM; in [16], more than 10 µM. Also, the microsomal CLint in data set [1] turned out to be 1.9 µL/min/mg; in [3], 4 µL/min/mg; in data set [6], 10 µL/min/mg. Besides, in [7], the inhibition result was “inactive”.

Turning to `N#Cc1ccc(-c2ccc(C[C@@H](C#N)NC(=O)C3(N)CCOCC3)cc2)cc1`, the outcome in [17] and in data set [18] was Active.
